Laboratory results reported in ChEMBL document CHEMBL4808162, “Constraining the Side Chain of C-Terminal Amino Acids in Apelin-13 Greatly Increases Affinity, Modulates Signaling, and Improves the Pharmacokinetic Profile” (J Med Chem, 2021).

Columns and labels:
Apelin receptor [1] = target: T1, Apelin receptor (Homo sapiens, UniProt P35414); test: Displacement of [125I] [NIe75,Tyr77]Pyr-apelin-13 from YFP-tagged human APJ receptor expressed in HEK293 cells incubated for 1 hr by gamma counting analysis; type: cell-based
T1 sequence (P35414 whole entry): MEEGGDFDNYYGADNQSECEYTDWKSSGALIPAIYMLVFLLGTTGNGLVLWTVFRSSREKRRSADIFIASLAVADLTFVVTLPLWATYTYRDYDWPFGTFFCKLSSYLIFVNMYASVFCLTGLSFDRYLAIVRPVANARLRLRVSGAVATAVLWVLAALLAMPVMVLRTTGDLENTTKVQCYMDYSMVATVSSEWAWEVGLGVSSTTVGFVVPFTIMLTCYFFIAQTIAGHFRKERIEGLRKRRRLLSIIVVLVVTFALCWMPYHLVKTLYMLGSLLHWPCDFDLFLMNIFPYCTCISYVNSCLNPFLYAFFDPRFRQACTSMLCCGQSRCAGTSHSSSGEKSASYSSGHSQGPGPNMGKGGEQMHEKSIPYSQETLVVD

Apelin receptor [2] = target: T1, Apelin receptor; test: Agonist activity at human APJ receptor expressed in HEK293 cells co-expressing Rlucll-beta-arrestin2 assessed as induction of beta-arrestin2 recruitment to receptor incubated for 30 mins by BRET assay; type: functional, cell-based
Apelin receptor [3] = target: T1, Apelin receptor; test: Agonist activity at human APJ receptor expressed in HEK293T cells co-expressing PDZ-Rho-Gef-RLucll and rGFP-CAAX assessed as induction of recruitment of Galpha12 to cell membrane using coelenterazine luciferase substrate incubated for 5 mins by BRET assay; type: functional, cell-based, HEK293
Apelin receptor [4] = target: T1, Apelin receptor; test: Agonist activity at human APJ receptor expressed in HEK293T cells co-expressing Galphai1 RlucII assessed as dissociation of Galphai1 from Gbetta/gamma subunit measured using coelenterazine luciferase substrate incubated for 5 mins by BRET assay; type: functional, cell-based, HEK293
[5] = Stability in Sprague-Dawley rat plasma assessed as half life measured up to 24 hrs by UPLC-MS analysis; type: ADME, cell-free
How it was run: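 Peptide (6 μL of 1 mM aqueous solution) incubated with 27 μL male Sprague-Dawley rat plasma at 37 °C. Time points 0, 1, 2, 4, 7, 24 h, or 0–120 min for labile peptides. Reaction quenched with acetonitrile-ethanol containing N,N-dimethylbenzamide internal standard, filtered, then UPLC-MS. t1/2 from one-phase exponential decay; at least three experiments.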

Row | Ki (Apelin receptor [1]; hek293) | EC50 (Apelin receptor [2]; hek293) | EC50 (Apelin receptor [3]; hek293) | EC50 (Apelin receptor [4]; hek293) | half-life [5] | Ki (Apelin receptor [1]) | EC50 (Apelin receptor [2]) | EC50 (Apelin receptor [3]) | EC50 (Apelin receptor [4]) | Structure (SMILES)
1 | 0.08 nM | 33 nM | 28 nM | 4.2 nM | 6.1 h |  |  |  |  | CCCC[C@H](NC(=O)[C@@H]1CCCN1C(=O)CNC(=O)[C@H](CCCCN)NC(=O)[C@H](Cc1cnc[nH]1)NC(=O)[C@H](CO)NC(=O)[C@H](CC(C)C)NC(=O)[C@H](CCCNC(=N)N)NC(=O)[C@@H]1CCCN1C(=O)[C@H](CCCNC(=N)N)NC(=O)[C@@H]1CCC(=O)N1)C(=O)N[C@H](Cc1cccc2ccccc12)C(=O)N1Cc2ccccc2C[C@H]1C(=O)O
2 | 0.12 nM | 41 nM | 9.2 nM | 4.4 nM | 0.4 h |  |  |  |  | CCCC[C@H](NC(=O)[C@@H]1CCCN1C(=O)CNC(=O)[C@H](CCCCN)NC(=O)[C@H](Cc1cnc[nH]1)NC(=O)[C@H](CO)NC(=O)[C@H](CC(C)C)NC(=O)[C@H](CCCNC(=N)N)NC(=O)[C@@H]1CCCN1C(=O)[C@H](CCCNC(=N)N)NC(=O)[C@@H]1CCC(=O)N1)C(=O)N[C@@H](Cc1cccc2ccccc12)C(=O)N[C@@H](Cc1ccccc1)C(=O)O
3 | 0.46 nM | 106 nM | 45 nM | 3.8 nM |  |  |  |  |  | CCCC[C@H](NC(=O)[C@@H]1CCCN1C(=O)CNC(=O)[C@H](CCCCN)NC(=O)[C@H](Cc1cnc[nH]1)NC(=O)[C@H](CO)NC(=O)[C@H](CC(C)C)NC(=O)[C@H](CCCNC(=N)N)NC(=O)[C@@H]1CCCN1C(=O)[C@H](CCCNC(=N)N)NC(=O)[C@@H]1CCC(=O)N1)C(=O)N1CCC[C@H]1C(=O)N[C@H](Cc1cccc(OCc2ccccc2)c1)C(=O)O
4 |  |  |  |  |  | 0.19 nM | 45 nM | 22 nM | 3.4 nM | CCCC[C@H](NC(=O)[C@@H]1CCCN1C(=O)CNC(=O)[C@H](CCCCN)NC(=O)[C@H](Cc1cnc[nH]1)NC(=O)[C@H](CO)NC(=O)[C@H](CC(C)C)NC(=O)[C@H](CCCNC(=N)N)NC(=O)[C@@H]1CCCN1C(=O)[C@H](CCCNC(=N)N)NC(=O)[C@@H]1CCC(=O)N1)C(=O)N1CCC[C@H]1C(=O)N1Cc2cc(OCc3ccccc3)ccc2C[C@@H]1C(=O)O
5 |  |  |  |  |  | 1.7 nM | 221 nM | 74 nM | 6.4 nM | CCCC[C@H](NC(=O)[C@@H]1CCCN1C(=O)CNC(=O)[C@H](CCCCN)NC(=O)[C@H](Cc1cnc[nH]1)NC(=O)[C@H](CO)NC(=O)[C@H](CC(C)C)NC(=O)[C@H](CCCNC(=N)N)NC(=O)[C@@H]1CCCN1C(=O)[C@H](CCCNC(=N)N)NC(=O)[C@@H]1CCC(=O)N1)C(=O)N1CCC[C@H]1C(=O)N[C@H]1Cc2c(ccc3ccccc23)CN(CC(=O)O)C1=O
6 | 0.35 nM | 64 nM | 21 nM | 2.1 nM |  |  |  |  |  | CCCC[C@H](NC(=O)[C@@H]1CCCN1C(=O)CNC(=O)[C@H](CCCCN)NC(=O)[C@H](Cc1cnc[nH]1)NC(=O)[C@H](CO)NC(=O)[C@H](CC(C)C)NC(=O)[C@H](CCCNC(=N)N)NC(=O)[C@@H]1CCCN1C(=O)[C@H](CCCNC(=N)N)NC(=O)[C@@H]1CCC(=O)N1)C(=O)N1CCC[C@H]1C(=O)N[C@H](Cc1ccc(-c2ccccc2)cc1)C(=O)O
7 | 0.31 nM | 47 nM | 24 nM | 1.4 nM |  |  |  |  |  | CCCC[C@H](NC(=O)[C@@H]1CCCN1C(=O)CNC(=O)[C@H](CCCCN)NC(=O)[C@H](Cc1cnc[nH]1)NC(=O)[C@H](CO)NC(=O)[C@H](CC(C)C)NC(=O)[C@H](CCCNC(=N)N)NC(=O)[C@@H]1CCCN1C(=O)[C@H](CCCNC(=N)N)NC(=O)[C@@H]1CCC(=O)N1)C(=O)N1CCC[C@H]1C(=O)N[C@H](Cc1cccc(-c2ccccc2)c1)C(=O)O
8 |  |  |  |  |  | 9.7 nM | 142 nM | 67 nM | 9.6 nM | CCCC[C@H](NC(=O)[C@@H]1CCCN1C(=O)CNC(=O)[C@H](CCCCN)NC(=O)[C@H](Cc1cnc[nH]1)NC(=O)[C@H](CO)NC(=O)[C@H](CC(C)C)NC(=O)[C@H](CCCNC(=N)N)NC(=O)[C@@H]1CCCN1C(=O)[C@H](CCCNC(=N)N)NC(=O)[C@@H]1CCC(=O)N1)C(=O)N1Cc2ccccc2C[C@@H]1C(=O)N[C@@H](Cc1ccccc1)C(=O)O
9 |  |  |  |  |  | 1 nM | 571 nM | 11 nM | 19 nM | CCCC[C@H](NC(=O)[C@@H]1CCCN1C(=O)CNC(=O)[C@H](CCCCN)NC(=O)[C@H](Cc1cnc[nH]1)NC(=O)[C@H](CO)NC(=O)[C@H](CC(C)C)NC(=O)[C@H](CCCNC(=N)N)NC(=O)[C@@H]1CCCN1C(=O)[C@H](CCCNC(=N)N)NC(=O)[C@@H]1CCC(=O)N1)C(=O)N1CCC[C@H]1C(=O)N[C@@](C)(Cc1ccc(OCc2ccccc2)cc1)C(=O)O
10 |  |  |  |  |  | 0.41 nM | 69 nM | 53 nM | 5.7 nM | CCCC[C@H](NC(=O)[C@@H]1CCCN1C(=O)CNC(=O)[C@H](CCCCN)NC(=O)[C@H](Cc1cnc[nH]1)NC(=O)[C@H](CO)NC(=O)[C@H](CC(C)C)NC(=O)[C@H](CCCNC(=N)N)NC(=O)[C@@H]1CCCN1C(=O)[C@H](CCCNC(=N)N)NC(=O)[C@@H]1CCC(=O)N1)C(=O)N1CCC[C@H]1C(=O)N[C@H](Cc1ccc(OCc2ccccc2)c(C2CCCC2)c1)C(=O)O
11 | 0.02 nM | 14 nM | 11 nM | 0.5 nM |  |  |  |  |  | CCCC[C@H](NC(=O)[C@@H]1CCCN1C(=O)CNC(=O)[C@H](CCCCN)NC(=O)[C@H](Cc1cnc[nH]1)NC(=O)[C@H](CO)NC(=O)[C@H](CC(C)C)NC(=O)[C@H](CCCNC(=N)N)NC(=O)[C@@H]1CCCN1C(=O)[C@H](CCCNC(=N)N)NC(=O)[C@@H]1CCC(=O)N1)C(=O)N1CCC[C@H]1C(=O)N[C@H](Cc1ccc(OCc2ccccc2)cc1)C(=O)O
12 |  |  |  |  |  | 0.37 nM | 94 nM |  | 4.3 nM | CCCC[C@H](NC(=O)[C@@H]1CCCN1C(=O)CNC(=O)[C@H](CCCCN)NC(=O)[C@H](Cc1cnc[nH]1)NC(=O)[C@H](CO)NC(=O)[C@H](CC(C)C)NC(=O)[C@H](CCCNC(=N)N)NC(=O)[C@@H]1CCCN1C(=O)[C@H](CCCNC(=N)N)NC(=O)[C@@H]1CCC(=O)N1)C(=O)N[C@H](Cc1ccc2ccccc2c1)C(=O)N1Cc2ccccc2C[C@@H]1C(=O)O
13 |  |  |  |  |  | 4.2 nM | 454 nM | 48 nM | 17 nM | CCCC[C@H](NC(=O)[C@@H]1CCCN1C(=O)CNC(=O)[C@H](CCCCN)NC(=O)[C@H](Cc1cnc[nH]1)NC(=O)[C@H](CO)NC(=O)[C@H](CC(C)C)NC(=O)[C@H](CCCNC(=N)N)NC(=O)[C@@H]1CCCN1C(=O)[C@H](CCCNC(=N)N)NC(=O)[C@@H]1CCC(=O)N1)C(=O)N1CC[C@H](c2ccccc2)[C@@H]1C(=O)N[C@@H](Cc1ccccc1)C(=O)O
14 |  |  |  |  |  | 0.36 nM | 69 nM | 67 nM | 2.4 nM | CCCC[C@H](NC(=O)[C@@H]1CCCN1C(=O)CNC(=O)[C@H](CCCCN)NC(=O)[C@H](Cc1cnc[nH]1)NC(=O)[C@H](CO)NC(=O)[C@H](CC(C)C)NC(=O)[C@H](CCCNC(=N)N)NC(=O)[C@@H]1CCCN1C(=O)[C@H](CCCNC(=N)N)NC(=O)[C@@H]1CCC(=O)N1)C(=O)N1CCC[C@H]1C(=O)N[C@H](C(=O)O)C(C)(C)c1ccccc1
15 |  |  |  |  |  | 6.1 nM | 192 nM | 63 nM | 6.4 nM | CCCC[C@H](NC(=O)[C@@H]1CCCN1C(=O)CNC(=O)[C@H](CCCCN)NC(=O)[C@H](Cc1cnc[nH]1)NC(=O)[C@H](CO)NC(=O)[C@H](CC(C)C)NC(=O)[C@H](CCCNC(=N)N)NC(=O)[C@@H]1CCCN1C(=O)[C@H](CCCNC(=N)N)NC(=O)[C@@H]1CCC(=O)N1)C(=O)N1CCC[C@H]1C(=O)N1C[C@@H](OCc2ccccc2)C[C@@H]1C(=O)O
16 |  |  |  |  |  | 4.3 nM | 311 nM | 481 nM | 6.8 nM | CCCC[C@H](NC(=O)[C@@H]1CCCN1C(=O)CNC(=O)[C@H](CCCCN)NC(=O)[C@H](Cc1cnc[nH]1)NC(=O)[C@H](CO)NC(=O)[C@H](CC(C)C)NC(=O)[C@H](CCCNC(=N)N)NC(=O)[C@@H]1CCCN1C(=O)[C@H](CCCNC(=N)N)NC(=O)[C@@H]1CCC(=O)N1)C(=O)N1CCC[C@H]1C(=O)N[C@H]1Cc2c([nH]c3ccccc23)CN(CC(=O)O)C1=O
17 |  |  |  |  |  | 0.37 nM | 40 nM | 108 nM | 1 nM | CCCC[C@H](NC(=O)[C@@H]1CCCN1C(=O)CNC(=O)[C@H](CCCCN)NC(=O)[C@H](Cc1cnc[nH]1)NC(=O)[C@H](CO)NC(=O)[C@H](CC(C)C)NC(=O)[C@H](CCCNC(=N)N)NC(=O)[C@@H]1CCCN1C(=O)[C@H](CCCNC(=N)N)NC(=O)[C@@H]1CCC(=O)N1)C(=O)N1CCC[C@H]1C(=O)N[C@H](C(=O)O)C(C)c1ccccc1 (stereo partly drawn)
18 |  |  |  |  |  | 1.6 nM | 361 nM | 111 nM | 16 nM | CCCC[C@H](NC(=O)[C@@H]1CCCN1C(=O)CNC(=O)[C@H](CCCCN)NC(=O)[C@H](Cc1cnc[nH]1)NC(=O)[C@H](CO)NC(=O)[C@H](CC(C)C)NC(=O)[C@H](CCCNC(=N)N)NC(=O)[C@@H]1CCCN1C(=O)[C@H](CCCNC(=N)N)NC(=O)[C@@H]1CCC(=O)N1)C(=O)N1CCC[C@H]1C(=O)N[C@H](Cc1cc(C2CCCC2)c(O)c(C2CCCC2)c1)C(=O)O
